# Results published in ChEMBL document CHEMBL1212762, “In vivo activity of ceftobiprole in murine skin infections due to Staphylococcus aureus and Pseudomonas aeruginosa” (Antimicrob Agents Chemother, 2010).
# How the values were obtained:
# Pseudomonas aeruginosa [1] = test: Antimicrobial activity against Pseudomonas aeruginosa OC 4354 infected in immunocompromized SKH1 mouse assessed as log change in bacterial colony forming unit at 25 mg/kg/day, sc; format: functional; conditions: route subcutaneous
# Method in brief: (§1)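 Female SKH1 hairless mice made neutropenic with ip cyclophosphamide (150 mg/kg 5 days and 100 mg/kg 1 day before infection). 0.2 ml s.c. Cytodex bead (0.1% vol/vol) inoculum in BHI: OC 4351 left flank, OC 4354 right flank. Drug s.c. at 1, 3, 25, 27 h postinfection. Killed at 48 h; skin homogenised in saline, plated on TSA 18 h 37°C; Δlog CFU/g versus inoculum. 5 mice/dose, run twice.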
# Plasma [2] = test: fAUC (0-infinity) in immunocompromized SKH1 mouse plasma at 12.5 mg/kg, sc; format: ADME, organism-based; set-up: dose 12.5 mg/kg, route subcutaneous; conditions: in vivo
# Method in brief: (§2)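 Female SKH1 hairless mice, immunocompetent or cyclophosphamide-neutropenic, infected s.c. with MRSA OC 8525 or P. aeruginosa OC 4354 on the Cytodex beads (left flank), sterile beads on the right. Single dose 24 h later: s.c. at the nape, or linezolid 50 mg/kg oral. Plasma and skin (DMSO homogenate) sampled over time, HPLC with diode array.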
# Pseudomonas aeruginosa [3] = test: Antimicrobial activity against Pseudomonas aeruginosa OC 4354 infected in immunocompromized SKH1 mouse assessed as lesion volume at 25 mg/kg/day, sc measured after 48 hrs postinfection (reference value: 2195 mm3); format: functional; conditions: route subcutaneous
# Pseudomonas aeruginosa [4] = test: Antimicrobial activity against Pseudomonas aeruginosa OC 4354 infected in immunocompromized SKH1 mouse assessed as log change in bacterial colony forming unit at 6.2 mg/kg/day, sc; format: functional; conditions: route subcutaneous; method in brief: as §1
# Pseudomonas aeruginosa [5] = test: Antimicrobial activity against Pseudomonas aeruginosa OC 4351 infected in immunocompromized SKH1 mouse assessed as log change in bacterial colony forming units at 25 mg/kg/day, sc; format: functional; conditions: route subcutaneous; method in brief: as §1
# Pseudomonas aeruginosa [6] = test: Antimicrobial activity against Pseudomonas aeruginosa OC 4351 infected in immunocompromized SKH1 mouse assessed as lesion volume at 25 mg/kg/day, sc measured after 48 hrs postinfection (reference value: 2234 mm3); format: functional; conditions: route subcutaneous
# Pseudomonas aeruginosa [7] = test: Antimicrobial activity against Pseudomonas aeruginosa OC 4354 infected in immunocompromized SKH1 mouse assessed as log change in bacterial colony forming unit at 1.6 mg/kg/day, sc; format: functional; conditions: route subcutaneous; method in brief: as §1
# Pseudomonas aeruginosa [8] = test: Antimicrobial activity against Pseudomonas aeruginosa OC 4351 infected in immunocompromized SKH1 mouse assessed as log change in bacterial colony forming unit at 1.6 mg/kg/day, sc; format: functional; conditions: route subcutaneous; method in brief: as §1
# [9] = fT>MIC in Pseudomonas aeruginosa OC 4354 infected sc dosed SKH1 mouse administered in 24 hrs dosing interval; format: functional
# Method in brief: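 Plasma levels came from female hairless SKH1 mice given single s.c. doses at the nape 24 h after flank s.c. infection with Cytodex beads. S. aureus work used immunocompetent mice. P. aeruginosa work used mice made neutropenic with cyclophosphamide i.p., 150 mg/kg at day −5 and 100 mg/kg at day −1. Drug assayed by HPLC with diode-array detection. Noncompartmental analysis.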
# Plasma [10] = test: fAUC (0-infinity) in immunocompromized SKH1 mouse plasma at 50 mg/kg, sc; format: ADME, organism-based; set-up: dose 50 mg/kg, route subcutaneous; conditions: in vivo; method in brief: as §2
# [11] = Tmax in immunocompromized SKH1 mouse plasma at 50 mg/kg, sc; format: ADME, organism-based; set-up: dose 50 mg/kg, route subcutaneous; method in brief: as §2
# Pseudomonas aeruginosa [12] = test: Antimicrobial activity against Pseudomonas aeruginosa OC 4351 infected in immunocompromized SKH1 mouse assessed as log change in bacterial colony forming unit at 25 mg/kg/day, sc; format: functional; conditions: route subcutaneous; method in brief: as §1
# [13] = fT>MIC in Pseudomonas aeruginosa OC 4351 infected sc dosed SKH1 mouse administered in 24 hrs dosing interval; format: functional
# Pseudomonas aeruginosa [14] = test: Antimicrobial activity against Pseudomonas aeruginosa OC 4351 infected in immunocompromized SKH1 mouse assessed as log change in bacterial colony forming unit at 100 mg/kg/day, sc; format: functional; conditions: route subcutaneous; method in brief: as §1
# Pseudomonas aeruginosa [15] = test: Antimicrobial activity against Pseudomonas aeruginosa OC 4354 infected in immunocompromized SKH1 mouse assessed as lesion volume at 1.6 mg/kg/day, sc measured after 48 hrs postinfection (reference value: 2195 mm3); format: functional; conditions: route subcutaneous
# Plasma [16] = test: fCmax in immunocompromized SKH1 mouse plasma at 50 mg/kg, sc; format: ADME, organism-based; set-up: dose 50 mg/kg, route subcutaneous; conditions: in vivo; method in brief: as §2
# Plasma [17] = test: fCmax in immunocompromized SKH1 mouse plasma at 12.5 mg/kg, sc; format: ADME, organism-based; set-up: dose 12.5 mg/kg, route subcutaneous; conditions: in vivo; method in brief: as §2
# Pseudomonas aeruginosa [18] = test: Antimicrobial activity against Pseudomonas aeruginosa OC 4351 assessed as inhibition of growth by broth microdilution method; format: functional
# [19] = Tmax in immunocompromized SKH1 mouse plasma at 12.5 mg/kg, sc; format: ADME, organism-based; set-up: dose 12.5 mg/kg, route subcutaneous; method in brief: as §2
# [20] = fT>MIC in Pseudomonas aeruginosa OC 4354 infected sc dosed SKH1 mouse at 50 mg/kg, sc administered twice at 1 and 3 hrs after infection; format: functional; conditions: route subcutaneous
# Pseudomonas aeruginosa [21] = test: Antimicrobial activity against Pseudomonas aeruginosa OC 4351 infected in immunocompromized SKH1 mouse assessed as lesion volume at 100 mg/kg/day, sc measured after 48 hrs postinfection (reference value: 2234 mm3); format: functional; conditions: route subcutaneous
# [22] = Half life in immunocompromized SKH1 mouse plasma at 50 mg/kg, sc; format: ADME, organism-based; set-up: dose 50 mg/kg, route subcutaneous
# [23] = Half life in immunocompromized SKH1 mouse plasma at 12.5 mg/kg, sc; format: ADME, organism-based; set-up: dose 12.5 mg/kg, route subcutaneous; method in brief: as §2
# Pseudomonas aeruginosa [24] = test: Antimicrobial activity against Pseudomonas aeruginosa OC 4351 infected in immunocompromized SKH1 mouse assessed as lesion volume at 6.2 mg/kg/day, sc measured after 48 hrs postinfection (reference value: 2234 mm3); format: functional; conditions: route subcutaneous
# Pseudomonas aeruginosa [25] = test: Antimicrobial activity against Pseudomonas aeruginosa OC 4354 infected in immunocompromized SKH1 mouse assessed as lesion volume at 100 mg/kg/day, sc measured after 48 hrs postinfection (reference value: 2195 mm3); format: functional; conditions: route subcutaneous
# Pseudomonas aeruginosa [26] = test: Antimicrobial activity against Pseudomonas aeruginosa OC 4354 assessed as inhibition of growth by broth microdilution method; format: functional
# Pseudomonas aeruginosa [27] = test: Antimicrobial activity against Pseudomonas aeruginosa OC 4351 infected in immunocompromized SKH1 mouse assessed as lesion volume at 1.6 mg/kg/day, sc measured after 48 hrs postinfection (reference value: 2234 mm3); format: functional; conditions: route subcutaneous
# Pseudomonas aeruginosa [28] = test: Antimicrobial activity against Pseudomonas aeruginosa OC 4354 infected in immunocompromized SKH1 mouse assessed as lesion volume at 6.2 mg/kg/day, sc measured after 48 hrs postinfection (reference value: 2195 mm3); format: functional; conditions: route subcutaneous
# [29] = fT>MIC in Pseudomonas aeruginosa OC 4351 infected sc dosed SKH1 mouse at 50 mg/kg, sc administered twice at 1 and 3 hrs after infection; format: functional; conditions: route subcutaneous
# Pseudomonas aeruginosa [30] = test: Antimicrobial activity against Pseudomonas aeruginosa OC 4354 infected in immunocompromized SKH1 mouse assessed as log change in bacterial colony forming unit at 100 mg/kg/day, sc; format: functional; conditions: route subcutaneous; method in brief: as §1
# Staphylococcus aureus [31] = test: Antimicrobial activity against methicillin-resistant Staphylococcus aureus OC 8525 infected immunocompetent SKH1 mouse assessed as lesion volume at 1.6 mg/kg/day, sc measured after 48 hrs postinfection (reference value: 1535 mm3); conditions: route subcutaneous
# Staphylococcus aureus [32] = test: Antimicrobial activity against methicillin-resistant Staphylococcus aureus OC 8525 infected immunocompetent SKH1 mouse assessed as lesion volume at 25 mg/kg/day, sc measured after 48 hrs postinfection (reference value: 1535 mm3); conditions: route subcutaneous
# [33] = Tmax in immunocompetent SKH1 mouse plasma at 50 mg/kg, sc; format: ADME, organism-based; set-up: dose 50 mg/kg, route subcutaneous; method in brief: as §2
# Staphylococcus aureus [34] = test: Antimicrobial activity against methicillin-susceptible Staphylococcus aureus Smith OC 4172 infected immunocompetent SKH1 mouse assessed as lesion volume at 25 mg/kg/day, sc measured after 48 hrs postinfection (reference value: 1181 mm3); conditions: route subcutaneous
# Staphylococcus aureus [35] = test: Antimicrobial activity against methicillin-resistant Staphylococcus aureus OC 8525 infected immunocompetent SKH1 mouse assessed as lesion volume at 100 mg/kg/day, sc measured after 48 hrs postinfection (reference value: 1535 mm3); conditions: route subcutaneous
# Staphylococcus aureus [36] = test: Antimicrobial activity against methicillin-susceptible Staphylococcus aureus Smith OC 4172 infected immunocompetent SKH1 mouse assessed as lesion volume at 6.2 mg/kg/day, sc measured after 48 hrs postinfection (reference value: 1181 mm3); conditions: route subcutaneous
# [37] = Protein binding in mouse plasma; format: ADME, cell-free; conditions: read-out: PPB (converted)
# Staphylococcus aureus [38] = test: Antimicrobial activity against methicillin-resistant Staphylococcus aureus OC 8525 infected immunocompetent SKH1 mouse assessed as lesion volume at 6.2 mg/kg/day, sc measured after 48 hrs postinfection (reference value: 1535 mm3); conditions: route subcutaneous
# [39] = Half life in immunocompetent SKH1 mouse plasma at 50 mg/kg, sc; format: ADME, organism-based; set-up: dose 50 mg/kg, route subcutaneous
# Staphylococcus aureus [40] = test: Antimicrobial activity against methicillin-susceptible Staphylococcus aureus Smith OC 4172 infected immunocompetent SKH1 mouse assessed as lesion volume at 1.6 mg/kg/day, sc measured after 48 hrs postinfection (reference value: 1181 mm3); conditions: route subcutaneous
# Plasma [41] = test: fCmax in immunocompetent SKH1 mouse plasma at 50 mg/kg, sc; format: ADME, organism-based; set-up: dose 50 mg/kg, route subcutaneous; conditions: in vivo; method in brief: as §2
# Plasma [42] = test: fAUC (0-infinity) in immunocompetent SKH1 mouse plasma at 50 mg/kg, sc; format: ADME, organism-based; set-up: dose 50 mg/kg, route subcutaneous; conditions: in vivo; method in brief: as §2
# [43] = Ratio of fAUC to MIC in Staphylococcus aureus OC 4172 infected sc dosed SKH1 mouse; format: functional
# Method in brief: (§3)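 Free-drug plasma AUC, converted from μg·min/ml to μg·h/ml, divided by the MIC of the infecting S. aureus strain.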
# Staphylococcus aureus [44] = test: Antimicrobial activity against methicillin-susceptible Staphylococcus aureus Smith OC 4172 infected immunocompetent SKH1 mouse assessed as lesion volume at 100 mg/kg/day, sc measured after 48 hrs postinfection (reference value: 1181 mm3); conditions: route subcutaneous
# [45] = Ratio of fAUC to MIC in Staphylococcus aureus OC 8525 infected sc dosed SKH1 mouse; format: functional; method in brief: as §3
structure (smiles),measurement,setting,value
C[C@@H](O)[C@H]1C(=O)N2C(C(=O)O)=C(S[C@@H]3CN[C@H](C(=O)N(C)C)C3)[C@H](C)[C@H]12 [MEROPENEM],deltalog10CFU,Pseudomonas aeruginosa [1],-1.1
same,fAUC,Plasma [2],268 µg·min/mL
same,Activity,Pseudomonas aeruginosa [3],926 mm3
same,deltalog10CFU,Pseudomonas aeruginosa [4],0.5
same,deltalog10CFU,Pseudomonas aeruginosa [5],-0.9
same,Activity,Pseudomonas aeruginosa [6],862 mm3
same,deltalog10CFU,Pseudomonas aeruginosa [7],0.7
same,deltalog10CFU,Pseudomonas aeruginosa [8],0.2
same,fT>MIC,[9],8%
same,fAUC,Plasma [10],1837 µg·min/mL
same,Tmax,[11],7.5 min
same,deltalog10CFU,Pseudomonas aeruginosa [12],0.2
same,fT>MIC,[13],8.5%
same,deltalog10CFU,Pseudomonas aeruginosa [14],-1
same,Activity,Pseudomonas aeruginosa [15],1316 mm3
same,fCmax,Plasma [16],72 µg/mL
same,fCmax,Plasma [17],11 µg/mL
same,MIC,Pseudomonas aeruginosa [18],0.12 µg/mL
same,Tmax,[19],7.5 min
same,fT>MIC,[20],1.9 h
same,Activity,Pseudomonas aeruginosa [21],602 mm3
same,half-life,[22],8.6 min
same,half-life,[23],13.6 min
same,Activity,Pseudomonas aeruginosa [24],992 mm3
same,Activity,Pseudomonas aeruginosa [25],810 mm3
same,MIC,Pseudomonas aeruginosa [26],0.5 µg/mL
same,Activity,Pseudomonas aeruginosa [27],1190 mm3
same,Activity,Pseudomonas aeruginosa [28],1030 mm3
same,fT>MIC,[29],2 h
same,deltalog10CFU,Pseudomonas aeruginosa [30],-1.1
CN[C@H](CC(C)C)C(=O)N[C@H]1C(=O)N[C@@H](CC(N)=O)C(=O)N[C@H]2C(=O)N[C@H]3C(=O)N[C@H](C(=O)N[C@H](C(=O)O)c4cc(O)cc(O)c4-c4cc3ccc4O)[C@H](O)c3ccc(c(Cl)c3)Oc3cc2cc(c3O[C@@H]2O[C@H](CO)[C@@H](O)[C@H](O)[C@H]2O[C@H]2C[C@](C)(N)[C@H](O)[C@H](C)O2)Oc2ccc(cc2Cl)[C@H]1O [VANCOMYCIN],Activity,Staphylococcus aureus [31],1637 mm3
same,Activity,Staphylococcus aureus [32],927 mm3
same,Tmax,[33],10 min
same,Activity,Staphylococcus aureus [34],916 mm3
same,Activity,Staphylococcus aureus [35],606 mm3
same,Activity,Staphylococcus aureus [36],1211 mm3
same,fraction unbound,[37],0.75
same,Activity,Staphylococcus aureus [38],1392 mm3
same,half-life,[39],22 min
same,Activity,Staphylococcus aureus [40],1386 mm3
same,fCmax,Plasma [41],40 µg/mL
same,fAUC,Plasma [42],2070 µg·min/mL
same,fAUC/MIC,[43],2070
same,Activity,Staphylococcus aureus [44],437 mm3
same,fAUC/MIC,[45],2070
